Sampled rows, rich in hits. Any-hit rate of the full collection: about 1.2%.
GalR3 antag = GalR3 antagonists in HEK293 cells, primary screen, cell-based, fluorescence readout | HEK293 GalR3-CNG cAMP membrane potential fluorescence; galR3 body fused to GalR1 C-terminus | inhibition, % at 3 µM | 0.44% of 360,000 active | Galanin receptor type 3 (Homo sapiens), O60755;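 active means inhibition above the screen-wide average plus 3 SD, cut at about 13% in these data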;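 further: forskolin and galanin both at EC90 stimulate the cells; cAMP rise reported by CNG channel membrane potential dye signal; 0% = forskolin plus galanin with DMSO and 100% = forskolin alone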
Rin1-Abl PPI inh = inhibitors of Rin1-Abl protein binding, primary screen, biochemical, TR-FRET | Tyrosine-protein kinase ABL1 (Homo sapiens) + Ras and Rab interactor 1 (Homo sapiens), … | inhibition, % at 7.35 µM | 0.4% of 360,000 active | AID 588664, 2011; in the data active means inhibition above about 5%, passing the limit was not always enough
ARFGAP1 inhibitor = inhibitors of rat ARFGAP1 GAP activity, primary screen, biochemical, fluorescence polarization, GDP tracer; ADP-ribosylation factor GTPase-activating protein 1 (Rattus norvegicus), Q62848; Arfgap1-stimulated ARF1 GTP hydrolysis, GDP FP detection; inhibition, % at 16.5 µM; 0.26% of 360,000 active; AID 651572, 2012;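 active means inhibition above a per-plate limit, mean inhibition of low control wells plus 3 SD, cut at about 25% in these data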;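 further: 0% = DMSO wells with enzyme and 100% = wells lacking Arfgap1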
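Assay system: Rat Arfgap1 GAP domain (His6, aa 1-136), purified enzyme | Buffer or medium: HEPES 25 mM pH 7.5, NaCl 150 mM, MgCl2, DTT | Schedule: GTP hydrolysis reaction 2 h at 25 °C | Signal: FP of antibody-bound GDP Alexa 633 tracer, ex 620/em 688 nm | Measure: Percent inhibition of Arfgap1-stimulated GTP hydrolysis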
ASAP1 inh = inhibitors of human ASAP1 ArfGAP activity, primary screen, biochemical, fluorescence polarization; Arf-GAP with SH3 domain, ANK repeat and PH domain-containing protein 1 (Homo sapiens), …; AID 624377, 2012; 0.19% of 360,000 active; ASAP1-stimulated ARF1 GTP hydrolysis, GDP FP detection; inhibition, % at 16.5 µM; in the data active means inhibition above about 25%;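 further: 0% = vehicle with enzyme and substrate and 100% = no enzyme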
ARFGAP1 inh conf = ARFGAP1 inhibitor hit confirmation, biochemical, fluorescence polarization, triplicate. shares compounds with ARFGAP1 inhibitor. ARFGAP1-stimulated ARF1 GTP hydrolysis, GDP tracer FP. inhibition, % at 16.5 µM. 30% of 890 active. AID 651608, 2012;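 active means average inhibition over triplicates above the hit cutoff set in the earlier primary screen, cut at about 25% in these data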;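 further: 0% = Arfgap1 plus ARF1-GTP with DMSO and 100% = wells lacking Arfgap1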
Numbers without * were called inactive.

For Cc1ccc(OCCNC(=O)[C@@H](Cc2ccccc2)NC(=O)[C@H]2O[C@@H](n3ccc(=O)[nH]c3=O)[C@H](O)[C@@H]2O)cc1C the results were GalR3 antag -7, ARFGAP1 inhibitor 7 and ASAP1 inh 1.
Screening COC(=O)[C@]12C[C@H](CC(=O)N3CCN(C(=O)c4ccco4)CC3)C(=O)N(CCC3=CCCCC3)C1=C[C@H](COCc1ccccc1)O[C@@H]2C returned GalR3 antag -4, ARFGAP1 inhibitor -5 and ASAP1 inh -9.
For COC(=O)[C@]1(C)CCC[C@@]2(C)C3CC[C@@]4(C)C[C@]3(CCC21)CC(=O)N4 (stereo not given in full) the results were GalR3 antag -5, Rin1-Abl PPI inh 7, ARFGAP1 inhibitor -10 and ASAP1 inh -5.
For Cc1ccc(C(=O)COC(=O)c2ccc3c(c2)C(=O)N(c2cccc4ncccc24)C3=O)cc1 the results were GalR3 antag -4, Rin1-Abl PPI inh 1, ARFGAP1 inhibitor -9 and ASAP1 inh -3.
Screening CC(Oc1ccccc1)C(=O)N1CCC2(CC1)Oc1ccc(F)cc1C(=O)C21CC(c2ccccc2)=NO1 (stereo not given) returned GalR3 antag -6, Rin1-Abl PPI inh 2, ARFGAP1 inhibitor 1 and ASAP1 inh -2.
Screening COC(=O)COc1cccc(NC(=O)c2ccccc2)c1 returned GalR3 antag -4, Rin1-Abl PPI inh 1, ARFGAP1 inhibitor 0 and ASAP1 inh -14.
Cc1ccc2sc(-c3ccc(NC(=O)c4cc(-n5cnnc5)ccc4Cl)cc3)nc2c1 was read as GalR3 antag -6, Rin1-Abl PPI inh -2, ARFGAP1 inhibitor 28*, ASAP1 inh 15 and ARFGAP1 inh conf 18.
Screening O=C(CN(Cc1ccco1)C(=O)Cn1nnc(-c2ccc(F)cc2)n1)NC1CCCC1 returned GalR3 antag 3, Rin1-Abl PPI inh 0, ARFGAP1 inhibitor 5 and ASAP1 inh 1.
COC(=O)CC#C[C@H](C)[C@@H](NS(=O)(=O)c1ccc(C)cc1)C1CCCCC1 was read as GalR3 antag -7, ARFGAP1 inhibitor 16 and ASAP1 inh 1.
Screening CCOc1ccc(CNC(=O)Cn2nc(C)c3c(C)n(-c4ccc(C)cc4)nc3c2=O)cc1 returned GalR3 antag -10, Rin1-Abl PPI inh 0, ARFGAP1 inhibitor 34*, ASAP1 inh 6 and ARFGAP1 inh conf 2.
Screening CCCC(=O)OC[C@H]1CN(C2CCCC2)S(=O)(=O)c2c(Oc3ccc(F)cc3OC)cccc2O1 returned GalR3 antag -6, ARFGAP1 inhibitor 10 and ASAP1 inh 3.
Screening CCOC(=O)N1CCN(C(=O)/C=C/c2ccc(OC)c(OC)c2)CC1 returned GalR3 antag -7, Rin1-Abl PPI inh -2, ARFGAP1 inhibitor -5 and ASAP1 inh 11.
Screening NC(=O)[C@@H]1CCCN1C(=O)[C@@H](Cc1ccccc1)NC(=O)[C@H]1O[C@@H](n2ccc(=O)[nH]c2=O)[C@H](O)[C@@H]1O returned GalR3 antag -7, ARFGAP1 inhibitor 1 and ASAP1 inh 3.
`O=C(Nc1cccc(NC(=O)c2cccc(F)c2)n1)c1cccc(F)c1` gave GalR3 antag -7, Rin1-Abl PPI inh 0, ARFGAP1 inhibitor -1 and ASAP1 inh 1.
Screening CCOc1ccc(/C=N/NC(=O)c2cc3c(OC)cc(OC)cc3[nH]2)cc1OC returned GalR3 antag -11, Rin1-Abl PPI inh -1, ARFGAP1 inhibitor 26*, ASAP1 inh 18 and ARFGAP1 inh conf 47*.
`Cc1c(C=O)c(Cl)n(C)c(=O)c1C#N` gave GalR3 antag 1, Rin1-Abl PPI inh -3, ARFGAP1 inhibitor 28*, ASAP1 inh 20 and ARFGAP1 inh conf 5.
`CCOC(=O)Cc1nc(-c2cccc(C(F)(F)F)c2)no1` gave GalR3 antag -5, Rin1-Abl PPI inh 1, ARFGAP1 inhibitor 27*, ASAP1 inh 2 and ARFGAP1 inh conf 5.
Screening Cc1ccc2cc(CCNC(=O)C(C)(C)C)c(=O)[nH]c2c1 returned GalR3 antag 1, Rin1-Abl PPI inh -2, ARFGAP1 inhibitor 28*, ASAP1 inh 5 and ARFGAP1 inh conf -5.
Cc1ccc(NC(=O)C2C3/C=C\CCCCC32)cc1C (stereo not given) was read as GalR3 antag -6, Rin1-Abl PPI inh -2, ARFGAP1 inhibitor 44*, ASAP1 inh 9 and ARFGAP1 inh conf -3.
Screening O=C(Nc1ccccc1)C1C2/C=C\CCCCC21 (stereo not given) returned GalR3 antag -1, Rin1-Abl PPI inh 5, ARFGAP1 inhibitor 9 and ASAP1 inh 19.
CCCOc1ccc(C(=O)N/N=C/c2c[nH]c3ccc(Br)cc23)cc1 was read as GalR3 antag -14, Rin1-Abl PPI inh -1, ARFGAP1 inhibitor 25*, ASAP1 inh 11 and ARFGAP1 inh conf 14.
For COC(=O)C1=C(C)N(C)C(=NCc2cccc(C(F)(F)F)c2)NC1c1ccccc1 (stereo not given) the results were GalR3 antag -8, ARFGAP1 inhibitor -8 and ASAP1 inh -8.
`COC(=O)C1=C(C)N(C)C(=NCC2CC2)NC1c1ccccc1` (stereo not given) gave GalR3 antag -4, ARFGAP1 inhibitor -4 and ASAP1 inh -10.
`O=C(N/N=C/c1sc(=O)n(Cc2ccc(Br)cc2)c1Cl)c1ccco1` gave GalR3 antag -6, Rin1-Abl PPI inh 4, ARFGAP1 inhibitor 39*, ASAP1 inh 23 and ARFGAP1 inh conf 54*.
For COC(=O)C[C@H]1C=C[C@@H](NC(=O)C2CC2)[C@@H](CO)O1 the results were GalR3 antag -1, ARFGAP1 inhibitor 2 and ASAP1 inh 11.
For COc1ccc(C(=O)Nc2cccc(-c3ccc(N4CCOCC4)nn3)c2)cc1OC the results were GalR3 antag 1, Rin1-Abl PPI inh -4, ARFGAP1 inhibitor 29*, ASAP1 inh 0 and ARFGAP1 inh conf 14.
For COc1ccc(C(=O)Nc2ccc(N3CCCC3)cc2)cc1 the results were GalR3 antag 2, Rin1-Abl PPI inh -3, ARFGAP1 inhibitor 25*, ASAP1 inh 10 and ARFGAP1 inh conf 87*.
`COc1cc(CN2CCC(CO)(Cc3cccc(C(F)(F)F)c3)CC2)ccc1F` gave GalR3 antag -5, Rin1-Abl PPI inh -2, ARFGAP1 inhibitor 5 and ASAP1 inh 4.
O=C(OCC(=O)N1CCCC1)c1ccc(OC(F)(F)F)cc1 was read as GalR3 antag -6, Rin1-Abl PPI inh 2, ARFGAP1 inhibitor 25*, ASAP1 inh 20 and ARFGAP1 inh conf 2.

Compound activity from PubChem BioAssay.
